Measured values from different studies.
Target: 3',5'-cyclic-AMP phosphodiesterase 4B (PDE4B, Homo sapiens, UniProt Q07343)
Read-out: enzyme activity
Action: inhibitor

Structure (SMILES) | method | measurement | result
CSc1ccc(/C=C2/C(C)=C(CC(=O)O)c3cc(F)ccc32)cc1 | – | IC50 | > 100 µM
CC(C)CC(=O)c1ccc(OC(F)F)c(O[C@@H]2CCOC2)c1 | radiometric | IC50 | 0.089 µM
CN1C(=O)c2c(nn(Cc3ccc(-c4cccc(F)n4)cc3)c2Nc2ccccc2)N2C1=N[C@@H]1CCC[C@@H]12 | – | IC50 | > 0.1 µM
COc1ccc(C2=NN(C3CCCCCC3)C(=O)C3CC=CCC23)cc1-c1ccc(C(=O)N2CCC[C@@H]2C(N)=O)cc1 (mixture of isomers) | – | Ki | 6.31 µM
CCn1c(-c2nc3ccc(C(=O)N4CCCC(N)C4)cc3n2C)cc2ccccc21 (centres unmarked) | – | IC50 | 25.1 µM
COc1ccc(C2=NN(C3CCCCCC3)C(=O)C3CC=CCC23)cc1-c1ccc(C(=O)N2CC[C@@H](O)C2)cc1 (mixture of isomers) | – | Ki | 2 µM
COc1ccc([C@@H]2CN(C(=O)[C@@H](O)CO)C[C@@]2(C)[C@@H](C)O)cc1OC1CN(c2ccc(C)cn2)C1 | – | IC50 | 9e-05 µM
CCn1c(-c2nc3cc(C(=O)N4CCC[C@@H](N)C4)cc(OC)c3n2C)cc2cccnc21 | – | IC50 | 6.31 µM
